Values joined by “and” are separate entries in the source; they are usually repeats but may differ in a detail not shown here. Equal entries are not always repeated. Where two headings read alike, the source gives them in different places.

The values below come from publication PMC7239729 (Pharmacology, biochemistry, and behavior, 2020).

Series [1] has as its system hCB1 receptors. The following applies: ref Wouters et al., 2019; cited from earlier work.
The target in series [2] is human CB1 (hCB1) receptor (Homo sapiens, UniProt P21554). The format is binding. The settings on record: at both receptors (hCB1 and hCB2).
Series [3] deals with human CB2 (hCB2) receptor (Homo sapiens, UniProt P34972). Description: [3H]CP55,940 competition binding, hCB2 HEK293 membranes.
The target in series [4] is T1, hCB1 receptor (Homo sapiens, UniProt P21554). Description: biochemical. The format is biochemical.
Series [5] has as its target T2, hCB2 receptor (Homo sapiens, UniProt P34972). The series can be described thus: agonist-stimulated [35S]GTPγS binding, hCB2 HEK293 membranes. The format is biochemical. The following applies: for CP55,940 more potent than the compound: hCB2, [35S]GTPγS; for CP55,940 greater efficacy than the compound: hCB2, [35S]GTPγS Emax.
Series [6] deals with T1, hCB1 receptor. The series can be described thus: cell-based. Type of series: cell-based.
In series [7] the target is T2, hCB2 receptor. Description: inhibition of forskolin-stimulated cAMP production. The format is cell-based. The settings on record: for CP55,940 more potent than the compound: hCB2, cAMP.
Series [8] deals with mice trained to discriminate THC (5.6 mg/kg, i.p.) from vehicle. Description: THC drug discrimination in mice. The format is in vivo, mouse. The settings on record: for substitution for THC / effect on response rates compared to vehicle: i.p.; for substitution for THC: EG-018 10 – 100 mg/kg, full substitution ≥ 80% drug-aperture responding; for effect on response rates compared to vehicle: substitution tests; for ED50: Mus musculus.

Series [9] deals with male ICR mice. Description: cannabinoid tetrad in mice. Type of series: in vivo, mouse.
Series [10] can be described thus: rat liver microsome incubation. The format is in vitro ADME. The gist of the method: (§1)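 Pooled liver microsomes (rat: IGS Sprague-Dawley; human: pooled) at 1 mg protein/mL final with 1 mM NADPH in 50 mM potassium phosphate, pH 7.4, 3 mM MgCl2. Mix preincubated 5 min at 37 °C, then test compound added to 1 μM. Triplicate incubations at 37 °C. Samples at 0, 5, 10, 30 and 60 min quenched in acetonitrile, then extracted with acetonitrile (3:1) and analysed by LC-MS/MS.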

The nature of series [11]: human liver microsome incubation. Type of series: in vitro ADME. The gist of the method:
as §1

A short description of series [12]: rat plasma pharmacokinetics. The format is in vivo. The gist of the method: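 Four 49-day-old male Long-Evans rats with jugular vein catheters, housed singly in metabolite cages. Test compound given i.p. at 3 mg/kg (3 mg/mL in 7.8% polysorbate 80/92.2% saline). Blood drawn 0.25 h before dosing and 0.25, 0.5, 1, 2, 4, 8 and 24 h after, into chilled K3EDTA. Plasma separated at 4 °C, extracted with acetonitrile (3:1) and analysed by LC-MS/MS.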

The nature of series [13]: metabolite analysis in mouse urine. Type of series: in vivo. The following applies: mice, 30 mg/kg i.p., pooled 24 h urine, LC-MS.
The target of series [14] is CB1. The following applies: read-out: affinity; ref Wiley et al., 2015; cited from earlier work.
Series [15] deals with mice. The settings on record: ref Wiley et al., 2015, cited from earlier work.
For series [16] the following is noted: same dosing procedure; ref Kevin et al., 2017b; cited from earlier work.
Where [17] appears, read: HEK293, read-out: % of CP55,940 Emax.
The mark [18] stands for this setting: i.p., 30 min, THC 3, 10 or 56 mg/kg, EG-018 1-100 mg/kg.
The mark [19] stands for this setting: i.p., THC 3, 10 or 56 mg/kg, EG-018 1-100 mg/kg.
Where [20] appears, read: Sprague-Dawley, rat, pooled rat liver microsomes, pH 7.4.
[21] abbreviates: human, pooled human liver microsomes, pH 7.4.
The mark [22] stands for this setting: male, Long-Evans, rat, plasma, ip, 3 mg/kg.
The mark [23] stands for this setting: rimonabant 3 mg/kg i.v. 10 min before EG-018 56 mg/kg i.v.

T1 sequence (P21554 whole entry): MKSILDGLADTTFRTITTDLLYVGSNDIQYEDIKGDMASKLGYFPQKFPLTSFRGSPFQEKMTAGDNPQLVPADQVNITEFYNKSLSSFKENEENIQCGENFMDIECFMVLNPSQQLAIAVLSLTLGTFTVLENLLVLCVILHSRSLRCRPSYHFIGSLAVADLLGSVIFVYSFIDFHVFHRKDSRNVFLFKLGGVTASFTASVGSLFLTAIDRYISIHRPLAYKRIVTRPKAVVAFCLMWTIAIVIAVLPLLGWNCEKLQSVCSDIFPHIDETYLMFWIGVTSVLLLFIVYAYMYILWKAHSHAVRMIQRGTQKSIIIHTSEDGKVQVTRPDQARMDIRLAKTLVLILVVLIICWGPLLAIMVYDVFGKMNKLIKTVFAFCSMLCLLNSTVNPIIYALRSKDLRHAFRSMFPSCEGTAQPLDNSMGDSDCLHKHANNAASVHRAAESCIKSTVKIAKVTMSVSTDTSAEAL
T2 sequence (P34972 whole entry): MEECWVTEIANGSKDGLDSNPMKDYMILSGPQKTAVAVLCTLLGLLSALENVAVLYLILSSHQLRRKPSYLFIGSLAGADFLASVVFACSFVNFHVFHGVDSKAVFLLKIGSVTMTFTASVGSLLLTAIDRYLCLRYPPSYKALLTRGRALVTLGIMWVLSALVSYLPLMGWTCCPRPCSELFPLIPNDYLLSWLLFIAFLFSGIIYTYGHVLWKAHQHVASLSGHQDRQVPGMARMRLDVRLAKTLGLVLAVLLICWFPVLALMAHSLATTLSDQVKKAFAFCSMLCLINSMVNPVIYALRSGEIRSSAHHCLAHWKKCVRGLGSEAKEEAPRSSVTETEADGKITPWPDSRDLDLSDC
human CB2 (hCB2) receptor, sequence (P34972 whole entry): as above
human CB1 (hCB1) receptor, sequence (P21554 whole entry): as the sequence (P21554 whole entry) above

On to `CCCCCCC(C)(C)c1ccc([C@@H]2C[C@H](O)CC[C@H]2CCCO)c(O)c1` [CP55,940, reference compound], for which the “greater potency for mini-Gαi over beta arrestin-2” value in series [1] is given as “four-fold shift in potency”.

Regarding `CCCCCn1c2ccccc2c2cc(C(=O)c3cccc4ccccc34)ccc21` [EG-018, Naphthalen-1-yl(9-pentyl-9H-carbazol-3-yl)methanone], in series [2], the “lower affinity than CP55,940” value was 10- to 40 fold. Moreover, the Ki in series [3] (Ki (nM), hCB2, HEK293 membranes, [3H]CP55,940) was 8 nM and 7.76 nM. For the same compound, the “greater affinity for hCB2 over hCB1” value in [3] (Ki ratio hCB1/hCB2) is listed as “approximately 3 fold”. Moreover, in series [4] (hCB1, [35S]GTPγS), the “less potent than CP55,940” value is listed as “approximately 90 fold”. For the same compound, the “CP55,940 greater efficacy than the compound” value is given as 3.5 fold in series [4] (hCB1, [35S]GTPγS Emax) and 2.5 fold in series [5]. Also, in [4] (hCB1, [35S]GTPγS Emax), the “less efficacy than THC” value is listed as “approximately 2 fold”. In [4] (initial studies, ligands not pre-equilibrated prior to addition of [35S]GTPγS (data not shown)), the “activity in [35S]GTPγS binding” value was “appeared to be inactive”. Moreover, the Emax was determined as 28% in [4] (read-out: % of CP55,940 Emax); 73.9 ± 9.12% in series [4] (read-out: Emax±SEM); 40% in series [5] (read-out: % of CP55,940 Emax); 46.2 ± 2.72% in series [5] (read-out: Emax±SEM); 73% in [6] (setting [17]); 32.9 ± 2.27% in [6] (HEK293, read-out: Emax±SEM). Also, the Emax in series [7] (setting [17]) worked out at 48%; in series [7] (HEK293, read-out: Emax±SEM) it was 28.1 ± 6.14%. Further, the EC50 came out at 0.0113 µM in series [5] and 0.182 µM in series [7]. Also, the “CP55,940 more potent than the compound” value in [5] came to 12 fold; in series [6] (hCB1, cAMP), 53 fold; in [7], 114 fold. In series [8], the “substitution for THC” value was “did not substitute for THC at any dose”. Further, the “effect on response rates compared to vehicle” value in [8] is listed as “Neither THC nor EG-018 significantly affected response rates”. Also, the figures for the “antinociception (tail-flick)” value in [9] (56 mg/kg i.v.) and in [9] (setting [19]) were “did not significantly elicit antinociceptive behavior” and “did not produce significant effects in any of the four assays”, respectively. Besides, the “catalepsy (ring immobility)” value in [9] (56 mg/kg i.v.) is “catalepsy”; in series [9] (setting [19]), “did not produce significant effects in any of the four assays”. For the same compound, the results for the rectal temperature result in [9] (56 mg/kg i.v.) and in series [9] (setting [19]) were “hypothermia” and “did not produce significant effects in any of the four assays”, respectively. For the same compound, the locomotor activity entry in series [9] (56 mg/kg i.v., 5 min) is “hypomotility”; in [9] (setting [18]), “did not produce significant effects in any of the four assays”. Further, the figures for the half-life at 1 μM in series [10] (setting [20]) and in series [11] (setting [21]) were 4.29 min and 2.04 min, respectively. Further, the microsomal CLint at 1 μM in series [10] (setting [20]) worked out at 160 µL/min/mg; in series [11] (setting [21]), 340 µL/min/mg. In addition, the “CLH (mL/min/kg body wt.)” value in series [10] (rat liver microsomes, estimated hepatic clearance) is 46.39 mL/min/kg body wt; in series [11] (human liver microsomes, estimated hepatic clearance), 19.03 mL/min/kg body wt. Moreover, the “CLint (mL/min/kg body wt.)” value is 290.77 mL/min/kg body wt in series [10] (rat liver microsomes, estimated intrinsic clearance) and 393.09 mL/min/kg body wt in [11] (human liver microsomes, estimated intrinsic clearance). The ER amounted to 0.84 in series [10] (rat liver microsomes, extraction ratio) and 0.95 in [11] (human liver microsomes, extraction ratio). Also, the AUC(0-inf) in series [12] (setting [22]) came to 168 ng·h/mL. In [12] (setting [22]), this compound had an area under the curve AUC(0-t) of 154 ng·h/mL. For the same compound, the maximum concentration (Cmax) in series [12] (setting [22]) worked out at 26 ng/mL. Also, in [12] (setting [22]), the Tmax stood at 2 h. The half-life in series [12] (male, Long-Evans, rat, plasma, ip, 3 mg/kg, Half life (h), rat plasma, 3 mg/kg i.p.) is 2.5 h. Further, the “CL/F (mL/min/kg body wt.)” value in series [12] (rat plasma, 3 mg/kg i.p., observed apparent clearance) came out at 520.93 mL/min/kg body wt. Besides, the “Half life” value in series [12] (rat plasma, 3 mg/kg i.p., 3 mg/kg) worked out at 2.53 h. Further, in series [13], the “parent compound or metabolites in urine” value was “No intact parent compound or metabolites were identified”. Besides, the “greater potency for mini-Gαi over beta arrestin-2” value in series [1] was 26 fold.

For `O=C(c1cccc2ccccc12)c1nc2ccccc2n1CCCCCF` [FUBIMINA], the Ki in series [14] is 0.296 µM. Further, the tetrad effects result in series [15] (56 mg/kg i.v.) is on record as “produced marked tetrad effects in all four measures”; in series [15] (doses up to 100 mg/kg i.p.), “largely without effect”.

Take `CCCCCn1nc(C(=O)Nc2cccc3ccccc23)c2ccccc21` [MN-18]: the Tmax in series [16] is ~2.5 h.

As for `CCCCCn1cc(C(=O)Nc2cccc3ccccc23)c2ccccc21` [NNEI], the Tmax entry in [16] was “approximately 0.5 hours”.

For the compound `CCCCCc1cc(O)c2c(c1)OC(C)(C)[C@@H]1CCC(C)=C[C@@H]21` [THC, delta-9-tetrahydrocannabinol], the maximal effect (Emax) in [7] (setting [17]) was determined as 45%. Further, the maximum response (Emax) in [7] (HEK293, read-out: Emax±SEM) stood at 27.3 ± 3.68%. In addition, the “CP55,940 more potent than the compound” value in series [7] is 26 fold. For the same compound, the ED50 in [8] (ip, read-out: ED50, substitution for THC) is 2.2 mg/kg. In addition, in [8] (ip, read-out: ED50 of THC after EG-018 pretreatment), the median effective dose (ED50) was 1.2 mg/kg. Also, the ED50 in series [8] (read-out: ED50 of THC after vehicle pretreatment) turned out to be 1.5 mg/kg. In series [8], the “substitution for THC” value is listed as “fully substituted for itself” and the “effect on response rates compared to vehicle” value is given as “Neither THC nor EG-018 significantly affected response rates”. Moreover, in [9] (setting [18]), the locomotor activity result was “hypomotility”. Also, in [9] (setting [19]), the “antinociception (tail-flick)” value is on record as “anti-nociception”, the “catalepsy (ring immobility)” value is recorded as “catalepsy” and the rectal temperature result is reported as “hypothermia”.

As for `CCCCC/C=C\C/C=C\C/C=C\C/C=C\CCCC(=O)NCCO` [anandamide], in [5], the “CP55,940 more potent than the compound” value is reported as 200 fold and the “CP55,940 greater efficacy than the compound” value was determined as 2.5 fold. In addition, the Emax in series [5] (read-out: Emax±SEM) amounted to 49.2 ± 2.25%.

Take `Cc1c(C(=O)NN2CCCCC2)nn(-c2ccc(Cl)cc2Cl)c1-c1ccc(Cl)cc1` [rimonabant, reference compound]: in series [9] (setting [23]), the “antagonism of EG-018-induced catalepsy” value is listed as “attenuated catalepsy”, the “antagonism of EG-018-induced hypomotility” value is “did not significantly reduce” and the “antagonism of EG-018-induced hypothermia” value is listed as “did not significantly reduce hypothermia”. Besides, the “antagonism of FUBIMINA tetrad effects” value in series [15] (rimonabant 3 mg/kg i.v. before FUBIMINA 56 mg/kg i.v.) was “reversed”.
